In assay [1] the target is T1, Nitric oxide synthase 3 (Bos taurus, UniProt P29473).
T1 sequence (P29473 whole entry): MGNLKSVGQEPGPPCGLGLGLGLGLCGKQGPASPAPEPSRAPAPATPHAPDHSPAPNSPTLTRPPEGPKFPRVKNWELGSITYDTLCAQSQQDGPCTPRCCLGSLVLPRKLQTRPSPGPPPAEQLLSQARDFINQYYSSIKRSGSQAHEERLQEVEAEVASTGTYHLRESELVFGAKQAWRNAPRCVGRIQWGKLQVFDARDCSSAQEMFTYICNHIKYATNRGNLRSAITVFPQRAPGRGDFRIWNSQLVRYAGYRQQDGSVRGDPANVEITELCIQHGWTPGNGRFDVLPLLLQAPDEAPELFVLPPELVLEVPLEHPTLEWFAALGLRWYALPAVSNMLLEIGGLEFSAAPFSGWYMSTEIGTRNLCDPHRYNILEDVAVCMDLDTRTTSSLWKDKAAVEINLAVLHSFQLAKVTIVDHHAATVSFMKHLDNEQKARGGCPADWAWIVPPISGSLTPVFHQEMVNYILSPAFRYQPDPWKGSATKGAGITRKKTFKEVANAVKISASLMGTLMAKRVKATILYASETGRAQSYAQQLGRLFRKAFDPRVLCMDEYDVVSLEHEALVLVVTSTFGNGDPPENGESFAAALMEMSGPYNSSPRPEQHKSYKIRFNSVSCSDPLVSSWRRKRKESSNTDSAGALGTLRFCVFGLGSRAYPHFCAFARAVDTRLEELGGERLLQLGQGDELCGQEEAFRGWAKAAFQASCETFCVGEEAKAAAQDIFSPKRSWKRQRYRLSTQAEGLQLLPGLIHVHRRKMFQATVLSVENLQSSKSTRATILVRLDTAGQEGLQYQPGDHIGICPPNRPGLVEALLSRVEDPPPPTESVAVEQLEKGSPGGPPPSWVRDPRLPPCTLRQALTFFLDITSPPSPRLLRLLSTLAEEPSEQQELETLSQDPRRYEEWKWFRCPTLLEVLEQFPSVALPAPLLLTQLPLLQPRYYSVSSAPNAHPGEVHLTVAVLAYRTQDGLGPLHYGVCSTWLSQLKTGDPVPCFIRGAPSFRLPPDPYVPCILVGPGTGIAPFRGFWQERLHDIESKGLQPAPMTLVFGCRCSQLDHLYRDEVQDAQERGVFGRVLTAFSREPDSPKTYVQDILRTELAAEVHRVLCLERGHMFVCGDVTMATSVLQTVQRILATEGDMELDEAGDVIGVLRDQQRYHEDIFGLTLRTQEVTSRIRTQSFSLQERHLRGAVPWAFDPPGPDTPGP
Description: Inhibitory concentration tested against bovine endothelial nitric oxide synthase (eNOS). Summed up: (§1)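 NOS activity measured as enzymatic conversion of [3H]L-arginine into [3H]L-citrulline; inhibition taken as the reduction of this conversion. Both constitutive isoforms (neuronal and endothelial) were assayed, and the nNOS/eNOS selectivity was calculated from the two results.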

The target of assay [2] is T2, Nitric oxide synthase 1 (Rattus norvegicus, UniProt P29476). Kind of assay: Inhibitory concentration tested against neuronal nitric oxide synthase (nNOS ) from rat cerebellum. In kind it is tissue-based.
T2 sequence (P29476 whole entry): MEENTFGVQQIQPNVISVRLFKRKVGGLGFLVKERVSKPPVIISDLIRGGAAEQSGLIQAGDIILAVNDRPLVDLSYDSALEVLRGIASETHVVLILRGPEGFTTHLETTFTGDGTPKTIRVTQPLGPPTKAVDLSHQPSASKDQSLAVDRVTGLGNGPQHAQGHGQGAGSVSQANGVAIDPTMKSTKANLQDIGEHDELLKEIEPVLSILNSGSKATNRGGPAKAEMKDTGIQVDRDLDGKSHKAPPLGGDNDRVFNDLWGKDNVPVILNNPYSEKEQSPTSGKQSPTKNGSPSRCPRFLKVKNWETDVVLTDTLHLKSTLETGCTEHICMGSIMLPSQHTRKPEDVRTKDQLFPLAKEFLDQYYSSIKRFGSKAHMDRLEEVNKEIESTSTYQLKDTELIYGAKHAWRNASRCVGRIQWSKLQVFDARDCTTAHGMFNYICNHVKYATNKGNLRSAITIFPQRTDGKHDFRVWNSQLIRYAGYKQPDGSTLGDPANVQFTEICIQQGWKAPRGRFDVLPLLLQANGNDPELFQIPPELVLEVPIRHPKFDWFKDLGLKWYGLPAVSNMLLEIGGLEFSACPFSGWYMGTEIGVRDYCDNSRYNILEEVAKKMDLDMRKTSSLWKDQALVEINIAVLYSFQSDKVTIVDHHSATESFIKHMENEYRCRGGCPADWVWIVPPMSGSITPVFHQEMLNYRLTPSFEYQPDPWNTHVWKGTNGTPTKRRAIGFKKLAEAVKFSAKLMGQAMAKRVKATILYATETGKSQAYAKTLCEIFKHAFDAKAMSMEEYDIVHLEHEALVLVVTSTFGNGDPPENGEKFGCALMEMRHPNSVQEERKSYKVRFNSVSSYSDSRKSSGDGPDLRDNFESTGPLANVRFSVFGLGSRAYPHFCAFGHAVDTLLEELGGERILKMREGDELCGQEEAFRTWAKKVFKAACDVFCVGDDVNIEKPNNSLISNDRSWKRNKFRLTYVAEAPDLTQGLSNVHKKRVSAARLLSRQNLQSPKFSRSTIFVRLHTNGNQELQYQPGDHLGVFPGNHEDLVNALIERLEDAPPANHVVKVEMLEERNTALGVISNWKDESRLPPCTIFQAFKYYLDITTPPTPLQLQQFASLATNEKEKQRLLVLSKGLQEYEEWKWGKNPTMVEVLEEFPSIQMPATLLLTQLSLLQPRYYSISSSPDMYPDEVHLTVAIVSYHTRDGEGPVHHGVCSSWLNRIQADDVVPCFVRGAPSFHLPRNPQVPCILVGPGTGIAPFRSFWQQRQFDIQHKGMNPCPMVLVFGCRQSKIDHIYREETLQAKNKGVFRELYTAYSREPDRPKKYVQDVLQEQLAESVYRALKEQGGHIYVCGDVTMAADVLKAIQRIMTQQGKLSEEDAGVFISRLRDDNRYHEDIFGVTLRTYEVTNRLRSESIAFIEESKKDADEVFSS
For assay [3], the target named is T3, Nitric oxide synthase 3 (Bos taurus) (UniProt P29473).
T3 sequence (whole entry): T1 sequence (P29473 whole entry)
Kind of assay: Selectivity ratio for inhibition of Endothelial Nitric oxide synthase to that of Neuronal Nitric oxide synthase in rat. Summed up: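 Ratio of inhibitory activity on the two constitutive NOS isoforms, eNOS and nNOS. Inhibition on each isoform was measured as the effect on NOS conversion of [3H]L-arginine to [3H]L-citrulline.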

Assay [4] is filed under the species Rattus norvegicus. Kind of assay: Antioxidant potency of compound was assessed for their ability to inhibit [Fe2+] induced lipid peroxidation in rat brain microsomes. In kind it is functional.
The target in assay [5] is T1, Nitric oxide synthase 3. Kind of assay: Inhibitory concentration tested against bovine endothelial nitric oxide synthase (eNOS); Not active. A digest of the protocol: as §1
For assay [6], the target named is T2, Nitric oxide synthase 1. Description: Inhibitory concentration tested against neuronal nitric oxide synthase (nNOS ) from rat cerebellum; Not active. In kind it is tissue-based. Summed up: as §1
The species named for assay [7] is Rattus norvegicus. Kind of assay: Antioxidant potency of compound was assessed for their ability to inhibit [Fe2+] induced lipid peroxidation in rat brain microsomes; Not active. In kind it is functional.

Take `CC(C)(C)c1cc(CCNCc2cccc(N=C(N)c3cccs3)c2)cc(C(C)(C)C)c1O`: the IC50 (in general, the point on the concentration scale where inhibition reaches its midpoint) was determined as 15.5 µM in assay [1] and 1.4 µM in assay [2].

For the molecule `N=C(Nc1ccc(CN)cc1)c1cccs1`, the results for the IC50 in assay [1] and in assay [2] were 37.1 µM and 0.2 µM, respectively. In assay [3], the Selectivity ratio was determined as 195.

With `CC(C)(C)c1cc(CCNCc2cccc(NC(=N)c3cccs3)c2)cc(C(C)(C)C)c1O`, the Selectivity ratio in assay [3] turned out to be 11.1. Besides, in assay [4], 2.4 µM corresponded to half-maximal inhibition (IC50).

Regarding `CC(C)(C)c1cc(CCCNCc2cccc(NC(=N)c3cccs3)c2)cc(C(C)(C)C)c1O`, the IC50 in assay [1] was 4.9 µM; in assay [2] it was 0.47 µM; in assay [4], 0.4 µM. In assay [3], the Selectivity ratio stood at 10.4.

Take `N/C(=N/c1ccc(N)cc1)c1cccs1`: the results for the IC50 in assay [1] and in assay [2] were more than 100 µM and 18 µM, respectively. The Selectivity ratio in assay [3] was more than 5.5.

On to `Cc1cc(C(C)(C)C)c(O)c(C(C)(C)C)c1` [BUTYLATED HYDROXYTOLUENE], for which the IC50 entry in assay [5] is “Not Active”; in assay [6], “Not Active”; in assay [4], 32.5 µM.

Consider `CC(C)c1cc(CCCNCc2cccc(NC(=N)c3cccs3)c2)cc(C(C)C)c1O`, for which the IC50 is 8.1 µM in assay [1], 0.12 µM in assay [2] and 0.4 µM in assay [4]. In assay [3], the Selectivity ratio is 67.5.

Turning to `N=C(Nc1ccccc1)c1cccs1`, the IC50 in assay [1] stood at 13.9 µM; in assay [2] it was 2.2 µM. Moreover, in assay [3], the Selectivity ratio worked out at 6.3.

`CC(C)(C)c1cc(CNCc2cccc(NC(=N)c3cccs3)c2)cc(C(C)(C)C)c1O`: the IC50 is 15.7 µM in assay [1], 1.6 µM in assay [2] and 4.9 µM in assay [4]. Further, the Selectivity ratio in assay [3] was 9.8.

As for `Cl.Cl.Cl.N=C(Nc1ccc(CCNCc2cccc(Cl)c2)cc1)c1cccs1`, the IC50 in assay [1] was 7.2 µM; in assay [2], 0.12 µM; in assay [7], “Not Active”. Moreover, the Selectivity ratio in assay [3] stood at 60.

`N=C(Nc1ccc(CCN)cc1)c1cccs1`: the IC50 was 25 µM in assay [1] and 0.08 µM in assay [2]. Besides, the Selectivity ratio in assay [3] came out at 312.

As to `N=C(Nc1cccc(CN)c1)c1cccs1`, the IC50 in assay [1] stood at 24.2 µM; in assay [2], 0.05 µM. The Selectivity ratio in assay [3] came to 484.

(Values after ChEMBL document CHEMBL1136261, “Novel inhibitors of neuronal nitric oxide synthase with potent antioxidant properties” (Bioorg Med Chem Lett, 2003).)
